{"source": "ChEMBL document CHEMBL4138225", "about": "“Development of novel anti-filarial agents using carbamo(dithioperoxo)thioate derivatives” (Eur J Med Chem, 2018)", "key": {"Setaria cervi [1]": {"tested_on": "Setaria cervi", "experiment": "Antifilarial activity against Setaria cervi microfilariae after 24 hrs by MTT assay", "format": "functional", "in_short": "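Bovine S. cervi microfilariae incubated with compounds (DMSO-dissolved) in RPMI-1640 + 10% FBS, 5% CO2, 24 h. Worms washed in PBS; ~1×10^3 suspended in 0.3 ml MTT 0.25 mg/ml, 37 °C 2 h in dark. Formazan dissolved in DMSO, absorbance at 595 nm. Percent inhibition computed; LC50 fitted; ≥4 repeats, mean ± SE.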"}, "Setaria cervi [2]": {"tested_on": "Setaria cervi", "experiment": "Antifilarial activity against Setaria cervi microfilariae assessed as reduction in worm movement measured every 6 hrs up to 24 hrs by microscopy", "format": "functional, organism-based", "in_short": "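About 1×10^5 S. cervi mf per well in RPMI-1640 with 10% FBS at 5% CO2, given a dose series. Motility checked by microscope every 6 h up to 24 h and scored 4 (highly motile) down to 0 (dead). IC50 and MIC calculated from scores; three experiments in triplicate, mean ± SE.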"}, "Setaria cervi [3]": {"tested_on": "Setaria cervi", "experiment": "Antifilarial activity against Setaria cervi microfilariae after 3 hrs by trypan blue exclusion assay", "format": "functional, organism-based", "in_short": "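After treatment, the culture was mixed and 100 μL holding parasites moved into fresh medium and put back in the CO2 incubator. Viability read by trypan blue staining, dead worms blue. Viability % = live / total microfilariae.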"}, "Setaria cervi [4]": {"tested_on": "Setaria cervi", "experiment": "Antifilarial activity against Setaria cervi microfilaria forms after 24 hrs by MTT assay", "format": "functional, organism-based", "in_short": "(§1)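 S. cervi mf or adults cultured in RPMI-1640 with 10% FBS, 5% CO2, 24 h with compounds dissolved in DMSO. Worms washed in PBS, ~1×10^3 put in 0.25 mg/ml MTT for 2 h at 37 °C in the dark. Formazan dissolved in DMSO, A595. Percent inhibition computed, LC50 fitted; at least four repeats, mean ± SE.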"}, "Setaria cervi [5]": {"tested_on": "Setaria cervi", "experiment": "Antifilarial activity against Setaria cervi oocytes after 24 hrs by MTT assay", "format": "functional, organism-based"}, "Setaria cervi [6]": {"tested_on": "Setaria cervi", "experiment": "Antifilarial activity against Setaria cervi adult after 24 hrs by MTT assay", "format": "functional, organism-based", "in_short": "as §1"}, "Setaria cervi [7]": {"tested_on": "Setaria cervi", "experiment": "Antifilarial activity against Setaria cervi microfilariae after 3 hrs"}, "Setaria cervi [8]": {"tested_on": "Setaria cervi", "experiment": "Antifilarial activity against Setaria cervi adult after 3 hrs by trypan blue exclusion assay", "format": "functional, organism-based"}, "Setaria cervi [9]": {"tested_on": "Setaria cervi", "experiment": "Induction of chromatin condensation in Setaria cervi microfilariae by Hoechst 33342 staining-based […] microscopic analysis", "format": "functional, organism-based", "in_short": "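Treated mf washed in PBS (pH 7.2), fixed in paraformaldehyde and stained 5 min with 1 mg/mL Hoechst 33342. Mounted on poly-L-lysine slides and imaged by fluorescence microscopy at […].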"}}, "note": "Calls of active or inactive are those of the source. The rule behind the calls is not given here."}
{"molecule": "Cc1ccc(SSC(=S)N2CCCC2)cc1", "values": [{"measurement": "LC50", "setting": "Setaria cervi [1]", "result": 94.3, "unit": "µg/mL"}, {"measurement": "IC50", "setting": "Setaria cervi [2]", "result": 23.6, "unit": "µg/mL"}, {"measurement": "MIC", "setting": "Setaria cervi [2]", "result": 7.86, "unit": "µg/mL"}]}
{"molecule": "S=C(SSc1ccccn1)N1CCCCC1", "values": [{"measurement": "LC50", "setting": "Setaria cervi [1]", "result": 97.3, "unit": "µg/mL"}, {"measurement": "IC50", "setting": "Setaria cervi [2]", "result": 24.3, "unit": "µg/mL"}, {"measurement": "MIC", "setting": "Setaria cervi [2]", "result": 8.69, "unit": "µg/mL"}]}
{"molecule": "Cc1ccc(SSC(=S)N2CCc3ccccc3C2)cc1", "values": [{"measurement": "LC50", "setting": "Setaria cervi [1]", "result": 128, "unit": "µg/mL"}, {"measurement": "IC50", "setting": "Setaria cervi [2]", "result": 32.1, "unit": "µg/mL"}, {"measurement": "MIC", "setting": "Setaria cervi [2]", "result": 10.7, "unit": "µg/mL"}]}
{"molecule": "S=C(SSc1ncccn1)N1CCOCC1", "values": [{"measurement": "Activity", "setting": "Setaria cervi [3]", "result": "Dose-dependent effect"}, {"measurement": "Activity", "setting": "Setaria cervi [4]", "result": "Active"}, {"measurement": "Activity", "setting": "Setaria cervi [5]", "result": "Active"}, {"measurement": "Activity", "setting": "Setaria cervi [6]", "result": "Dose-dependent effect"}, {"measurement": "Activity", "setting": "Setaria cervi [1]", "result": "Dose-dependent effect"}, {"measurement": "LC50", "setting": "Setaria cervi [1]", "result": 6.17, "unit": "µg/mL"}, {"measurement": "IC50", "setting": "Setaria cervi [7]", "result": 5.5, "unit": "µg/mL"}, {"measurement": "Activity", "setting": "Setaria cervi [8]", "result": "Dose-dependent effect"}, {"measurement": "Activity", "setting": "Setaria cervi [9]", "result": "Active"}, {"measurement": "IC50", "setting": "Setaria cervi [2]", "result": 5.5, "unit": "µg/mL"}, {"measurement": "MIC", "setting": "Setaria cervi [2]", "result": 0.97, "unit": "µg/mL"}]}
{"molecule": "S=C(SSc1ccccn1)N1CCc2ccccc2C1", "values": [{"measurement": "LC50", "setting": "Setaria cervi [1]", "result": 99.2, "unit": "µg/mL"}, {"measurement": "IC50", "setting": "Setaria cervi [2]", "result": 24.8, "unit": "µg/mL"}, {"measurement": "MIC", "setting": "Setaria cervi [2]", "result": 8.26, "unit": "µg/mL"}]}
{"molecule": "COc1ccc(SSC(=S)N2CCCC2)cc1", "values": [{"measurement": "LC50", "setting": "Setaria cervi [1]", "result": 97, "unit": "µg/mL"}, {"measurement": "IC50", "setting": "Setaria cervi [2]", "result": 24.2, "unit": "µg/mL"}, {"measurement": "MIC", "setting": "Setaria cervi [2]", "result": 8.08, "unit": "µg/mL"}]}
{"molecule": "S=C(SSc1ncccn1)N1CCC(Cc2ccccc2)CC1", "values": [{"measurement": "LC50", "setting": "Setaria cervi [1]", "result": 240, "unit": "µg/mL"}, {"measurement": "IC50", "setting": "Setaria cervi [2]", "result": 59.9, "unit": "µg/mL"}, {"measurement": "MIC", "setting": "Setaria cervi [2]", "result": 20, "unit": "µg/mL"}]}
{"molecule": "Cc1ccc(SSC(=S)N2CCC(Cc3ccccc3)CC2)cc1", "values": [{"measurement": "LC50", "setting": "Setaria cervi [1]", "result": 22.5, "unit": "µg/mL"}, {"measurement": "IC50", "setting": "Setaria cervi [2]", "result": 19.6, "unit": "µg/mL"}, {"measurement": "MIC", "setting": "Setaria cervi [2]", "result": 1.22, "unit": "µg/mL"}]}
{"molecule": "S=C(SSc1cccc2ccccc12)N1CCOCC1", "values": [{"measurement": "LC50", "setting": "Setaria cervi [1]", "result": 88.9, "unit": "µg/mL"}, {"measurement": "IC50", "setting": "Setaria cervi [2]", "result": 22.2, "unit": "µg/mL"}, {"measurement": "MIC", "setting": "Setaria cervi [2]", "result": 7.41, "unit": "µg/mL"}]}
{"molecule": "COc1ccc(SSC(=S)N2CCOCC2)cc1", "values": [{"measurement": "LC50", "setting": "Setaria cervi [1]", "result": 80.3, "unit": "µg/mL"}, {"measurement": "IC50", "setting": "Setaria cervi [2]", "result": 20.1, "unit": "µg/mL"}, {"measurement": "MIC", "setting": "Setaria cervi [2]", "result": 6.69, "unit": "µg/mL"}]}
{"molecule": "COc1ccc(SSC(=S)N2CCc3ccccc3C2)cc1", "values": [{"measurement": "LC50", "setting": "Setaria cervi [1]", "result": 126, "unit": "µg/mL"}, {"measurement": "IC50", "setting": "Setaria cervi [2]", "result": 31.4, "unit": "µg/mL"}, {"measurement": "MIC", "setting": "Setaria cervi [2]", "result": 10.5, "unit": "µg/mL"}]}
